Experimental data published in ChEMBL document CHEMBL1140424, “Charge dependence of cellular uptake and selective antitumor activity of porphyrazines” (J Med Chem, 2005).

Legend:
A549 [1] = assay: Cellular uptake in A549 cells using false-white single-photon confocal microscopy; format: ADME, cell-based; settings: human
Method in brief: (§1)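 Cells on glass coverslips grown at 37 °C, 5% CO2 to 60–80% confluence, then treated with pz (50, 25, 12.5, 6.2, 3.1 µM; DMSO stock) in the dark for 24 h. Washed twice with PBS and imaged live in PBS at room temperature. Single-photon excitation at 488 nm, long-pass 505-nm emission filter. Gain set to remove autofluorescence in DMSO-treated controls.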

WI-38 VA13 [2] = assay: Cytotoxicity against human fibroblast-like cell line of embryonic origin WI-38 VA13 at 12.5 to 100 uM by MTT assay; format: functional, cell-based
Method in brief: (§2)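 Cells were grown to 70% confluence and treated in the dark with pz (12.5, 25, 50, 100 µM) or DMSO vehicle for 72 h. MTT (200 µg) was added for 5 h at 37 °C, solubilised in DMSO, and absorbance read at 540 nm. Viability is relative to DMSO control. Four plates per experiment, at least three experiments, normalised and averaged (≥12 values per condition).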

A549 [3] = assay: Decrease in viability of A549 cells at 50 uM for 72 hrs; format: cell-based; settings: human, a549, 72 h; method in brief: as §2
A549 [4] = assay: Cellular uptake in A549 cells using false-white single-photon confocal microscopy at 3.1 uM; format: ADME, cell-based; settings: human, a549, 3.1 µM; method in brief: as §1
A549 [5] = assay: Colocalization experiment with mitotracker green in A549 cells at 100 uM for 24 hrs by false-white two-photon confocal microscopy; settings: human, a549, 24 h
A549 [6] = assay: Cytotoxicity against A549 tumor cells at 12.5 to 100 uM by MTT assay; format: functional, cell-based; settings: Homo sapiens; method in brief: as §2
A549 [7] = assay: Colocalization experiment with LysoTracker green in A549 cells at 100 uM for 24 hrs by false-white two-photon confocal microscopy; settings: human, a549, 24 h
A549 [8] = assay: Decrease in viability of A549 cells at 100 uM for 72 hrs; format: cell-based; settings: human, a549, 72 h; method in brief: as §2
WI-38 VA13 [9] = assay: Decrease in viability of WI-38 VA13 cells at 50 uM for 72 hrs; format: cell-based; settings: human, wi-38 va13, 72 h; method in brief: as §2
WI-38 VA13 [10] = assay: Decrease in viability of WI-38 VA13 cells at 100 uM for 72 hrs; format: cell-based; settings: human, wi-38 va13, 72 h; method in brief: as §2
A549 [11] = assay: Percentage increase in growth of A549 tumor cells at 12.5 uM for 72 hrs; format: cell-based; settings: human, a549, 72 h; method in brief: as §2
WI-38 VA13 [12] = assay: Percentage growth of WI-38 VA13 cells at 25 uM for 72 hrs; format: cell-based; settings: human, wi-38 va13, 72 h; method in brief: as §2
WI-38 VA13 [13] = assay: Percentage increase in growth of WI-38 VA13 cells at 12.5 uM for 72 hrs; format: cell-based; settings: human, wi-38 va13, 72 h; method in brief: as §2
A549 [14] = assay: Decrease in viability of A549 cells at 25 uM for 72 hrs; format: cell-based; settings: human, a549, 72 h; method in brief: as §2

`CC(C)Oc1ccc(OC(C)C)c2c1-c1nc3nc(nc4[nH]c(nc5[nH]c(nc-2n1)c(SCCOCCOCCO)c5SCCOCCOCCO)c1c(OC(C)C)ccc(OC(C)C)c41)C(SCCOCCOCCO)=C3SCCOCCOCCO` was tested, and the Activity (A549 [1]) was “Active”, the Activity (WI-38 VA13 [2]) was “Toxic” and the Activity (A549 [3]) was 40%. The Activity (A549 [4]) was “Active”, the Activity (A549 [5]) was “Active” and the Activity (A549 [6]) was “Toxic”. The Activity (A549 [7]) was “Not Active”.

`CC(C)Oc1ccc(OC(C)C)c2c1-c1nc3nc([nH]c4nc(nc5[nH]c(nc-2n1)c(SCCOCC[n+]1ccccc1)c5SCCOCC[n+]1ccccc1)-c1c(OC(C)C)ccc(OC(C)C)c1-4)C(SCCOCC[n+]1ccccc1)=C3SCCOCC[n+]1ccccc1` was tested, and the Activity (A549 [8]) was 70%, the Activity (WI-38 VA13 [2]) was “Toxic” and the Activity (A549 [3]) was 10%. The Activity (A549 [6]) was “Toxic”, the Activity (WI-38 VA13 [9]) was 20% and the Activity (WI-38 VA13 [10]) was 70%.

In the case of `CC(C)Oc1ccc(OC(C)C)c2c1-c1nc3nc([nH]c4nc(nc5[nH]c(nc-2n1)c(SCCCC(=O)O)c5SCCCC(=O)O)-c1c(OC(C)C)ccc(OC(C)C)c1-4)C(SCCCC(=O)O)=C3SCCCC(=O)O`, the Activity (A549 [11]) is reported as 10%, the Activity (A549 [8]) is reported as 80% and the Activity (WI-38 VA13 [12]) is reported as 10%. It also gave an Activity (A549 [3]) of 80%, an Activity (WI-38 VA13 [9]) of 10% and an Activity (WI-38 VA13 [13]) of 10%. It also gave an Activity (A549 [14]) of 40%.
